Assay results as given in ChEMBL document CHEMBL5303300, “EUbOPEN Chemogenomics Library - Multiplex” (2023).
Values joined by “and” are separate entries in the source; they are usually repeats but may differ in a detail not shown here. Equal entries are not always repeated.

Test system: U2OS
Assay: Multiplex assay against U2OS
Type: toxicity, cell-based
Details: human, number of replicates 2
Summary of the method: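 With compound added, live cells were imaged on a CQ1 microscope at 37°C and 5% CO2; staining with Hoechst33342, BioTracker Green Microtubule Cytoskeleton Dye, MitoTracker Red and Annexin V Alexa Fluor 680 had been done at seeding. The CellPathfinder machine-learning gating scheme split cells into Hoechst high-intensity objects or normal cells, normal cells into healthy, pyknosed or fragmented nuclei, and pyknosed cells into mitotic or apoptotic. The tubulin, mitochondrial-mass and membrane-permeability phenotypes are per cents of healthy-nucleus cells.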

[1] = 12 h, 1 µM, compound concentration 1 uM
[2] = 12 h, 10 µM, compound concentration 10 uM
[3] = 24 h, 1 µM, compound concentration 1 uM
[4] = 24 h, 10 µM, compound concentration 10 uM
[5] = 48 h, 1 µM, compound concentration 1 uM
[6] = 48 h, 10 µM, compound concentration 10 uM

## Cn1cc(-c2ccc(-c3cncc(Cl)c3N3CCC4(CCNC4=O)CC3)cc2)cn1
[1]
  Population Apoptotic (%): 56% and 66%
  Population Healthy Nuclei (%): 86% and 64%
  Population Hoechst High Intensity Objects (%): 0%
  Population Membrane Permeable-Phenotype (%): 3% and 7%
  Population Mitochondria Different-Phenotype (%): 1% and 0%
  Population Mitotic Cells (%): 43% and 33%
  Population Normal (%): 99% and 100%
  Population Pyknosed Nuclei (%): 8% and 7%
  Population Tubulin-Different-Phenotype (%): 64% and 40%
[2]
  Population Apoptotic (%): 100% and 50%
  Population Healthy Nuclei (%): 61% and 79%
  Population Hoechst High Intensity Objects (%): 0%
  Population Membrane Permeable-Phenotype (%): 19% and 10%
  Population Mitochondria Different-Phenotype (%): 0% and 6%
  Population Normal (%): 100%
  Population Pyknosed Nuclei (%): 9% and 14%
  Population Tubulin-Different-Phenotype (%): 23% and 36%
[3]
  Population Apoptotic (%): 72% and 66%
  Population Healthy Nuclei (%): 88% and 65%
  Population Hoechst High Intensity Objects (%): 0%
  Population Membrane Permeable-Phenotype (%): 2% and 7%
  Population Mitochondria Different-Phenotype (%): 2% and 0%
  Population Mitotic Cells (%): 27% and 33%
  Population Normal (%): 100%
  Population Pyknosed Nuclei (%): 8% and 6%
  Population Tubulin-Different-Phenotype (%): 65% and 39%
[4]
  Population Apoptotic (%): 88% and 60%
  Population Healthy Nuclei (%): 59% and 80%
  Population Hoechst High Intensity Objects (%): 0%
  Population Membrane Permeable-Phenotype (%): 20% and 14%
  Population Mitochondria Different-Phenotype (%): 0% and 17%
  Population Normal (%): 100% and 99%
  Population Pyknosed Nuclei (%): 21% and 13%
  Population Tubulin-Different-Phenotype (%): 32% and 46%
[5]
  Population Apoptotic (%): 70% and 100%
  Population Healthy Nuclei (%): 88% and 65%
  Population Hoechst High Intensity Objects (%): 0%
  Population Membrane Permeable-Phenotype (%): 2% and 5%
  Population Mitochondria Different-Phenotype (%): 3% and 0%
  Population Normal (%): 99% and 100%
  Population Pyknosed Nuclei (%): 7% and 6%
  Population Tubulin-Different-Phenotype (%): 65% and 47%
[6]
  Population Apoptotic (%): 78% and 92%
  Population Fragmented Nuclei (%): 7% and 17%
  Population Healthy Nuclei (%): 74% and 53%
  Population Hoechst High Intensity Objects (%): 0%
  Population Membrane Permeable-Phenotype (%): 25% and 33%
  Population Mitotic Cells (%): 21% and 7%
  Population Normal (%): 100%
  Population Pyknosed Nuclei (%): 17% and 28%
  Population Tubulin-Different-Phenotype (%): 50% and 45%

## CNc1ncc2cc(-c3ccc(-c4cccc(C)n4)cc3Cl)c(=O)n(C[C@H]3OC[C@H](N)CO3)c2n1
[1]
  Population Apoptotic (%): 75% and 70%
  Population Healthy Nuclei (%): 33% and 85%
  Population Hoechst High Intensity Objects (%): 0%
  Population Mitochondria Different-Phenotype (%): 7% and 0%
  Population Mitotic Cells (%): 25% and 29%
  Population Normal (%): 100% and 99%
  Population Pyknosed Nuclei (%): 19% and 10%
  Population Tubulin-Different-Phenotype (%): 42% and 70%
[2]
  Population Apoptotic (%): 60% and 36%
  Population Fragmented Nuclei (%): 38% and 16%
  Population Healthy Nuclei (%): 28% and 54%
  Population Hoechst High Intensity Objects (%): 5% and 0%
  Population Membrane Permeable-Phenotype (%): 15% and 11%
  Population Mitotic Cells (%): 39% and 63%
  Population Normal (%): 94% and 99%
  Population Pyknosed Nuclei (%): 32% and 29%
  Population Tubulin-Different-Phenotype (%): 50% and 38%
[3]
  Population Apoptotic (%): 80% and 76%
  Population Healthy Nuclei (%): 42% and 79%
  Population Hoechst High Intensity Objects (%): 0%
  Population Mitochondria Different-Phenotype (%): 5% and 1%
  Population Mitotic Cells (%): 20% and 23%
  Population Normal (%): 100% and 99%
  Population Pyknosed Nuclei (%): 23% and 12%
  Population Tubulin-Different-Phenotype (%): 50% and 75%
[4]
  Population Apoptotic (%): 43% and 53%
  Population Fragmented Nuclei (%): 31% and 17%
  Population Healthy Nuclei (%): 20% and 51%
  Population Hoechst High Intensity Objects (%): 6% and 1%
  Population Mitochondria Different-Phenotype (%): 57% and 19%
  Population Mitotic Cells (%): 56% and 46%
  Population Normal (%): 93% and 98%
  Population Pyknosed Nuclei (%): 47% and 31%
  Population Tubulin-Different-Phenotype (%): 21% and 32%
[5]
  Population Apoptotic (%): 75% and 83%
  Population Healthy Nuclei (%): 54% and 80%
  Population Hoechst High Intensity Objects (%): 0%
  Population Membrane Permeable-Phenotype (%): 9% and 2%
  Population Mitochondria Different-Phenotype (%): 4% and 1%
  Population Mitotic Cells (%): 25% and 16%
  Population Normal (%): 100% and 99%
  Population Pyknosed Nuclei (%): 16% and 13%
  Population Tubulin-Different-Phenotype (%): 73% and 79%
[6]
  Population Apoptotic (%): 60% and 61%
  Population Fragmented Nuclei (%): 45% and 16%
  Population Hoechst High Intensity Objects (%): 5% and 1%
  Population Mitotic Cells (%): 39% and 38%
  Population Normal (%): 94% and 98%
  Population Pyknosed Nuclei (%): 41% and 34%
  Population Tubulin-Different-Phenotype (%): 44% and 50%

## NC(=O)c1ccc(-c2nc(-c3ccc4c(c3)OCCO4)c(-c3ccccn3)[nH]2)cc1
[1]
  Population Apoptotic (%): 40% and 85%
  Population Fragmented Nuclei (%): 1% and 4%
  Population Healthy Nuclei (%): 88% and 86%
  Population Hoechst High Intensity Objects (%): 1% and 0%
  Population Membrane Permeable-Phenotype (%): 4% and 1%
  Population Mitochondria Different-Phenotype (%): 0% and 1%
  Population Normal (%): 98% and 100%
  Population Pyknosed Nuclei (%): 9%
  Population Tubulin-Different-Phenotype (%): 53% and 86%
  Total Cell Count: 54 and 150
[2]
  Population Apoptotic (%): 46% and 33%
  Population Healthy Nuclei (%): 78% and 63%
  Population Hoechst High Intensity Objects (%): 0%
  Population Membrane Permeable-Phenotype (%): 4% and 0%
  Population Mitochondria Different-Phenotype (%): 3% and 0%
  Population Mitotic Cells (%): 53% and 66%
  Population Normal (%): 100%
  Population Pyknosed Nuclei (%): 14% and 8%
  Population Tubulin-Different-Phenotype (%): 62% and 39%
[3]
  Population Apoptotic (%): 54% and 64%
  Population Fragmented Nuclei (%): 2% and 1%
  Population Healthy Nuclei (%): 84% and 92%
  Population Hoechst High Intensity Objects (%): 0%
  Population Membrane Permeable-Phenotype (%): 1%
  Population Mitochondria Different-Phenotype (%): 0%
  Population Mitotic Cells (%): 45% and 35%
  Population Normal (%): 100%
  Population Pyknosed Nuclei (%): 13% and 6%
  Population Tubulin-Different-Phenotype (%): 56% and 92%
  Total Cell Count: 84 and 214
[4]
  Population Healthy Nuclei (%): 86% and 65%
  Population Hoechst High Intensity Objects (%): 0%
  Population Membrane Permeable-Phenotype (%): 3% and 0%
  Population Mitochondria Different-Phenotype (%): 4% and 3%
  Population Normal (%): 99% and 100%
  Population Pyknosed Nuclei (%): 9% and 2%
  Population Tubulin-Different-Phenotype (%): 59% and 48%
[5]
  Population Apoptotic (%): 52% and 74%
  Population Fragmented Nuclei (%): 6% and 3%
  Population Healthy Nuclei (%): 82% and 90%
  Population Hoechst High Intensity Objects (%): 0%
  Population Membrane Permeable-Phenotype (%): 0% and 1%
  Population Mitochondria Different-Phenotype (%): 0%
  Population Mitotic Cells (%): 47% and 25%
  Population Normal (%): 100%
  Population Pyknosed Nuclei (%): 10% and 6%
  Population Tubulin-Different-Phenotype (%): 62% and 95%
[6]
  Population Apoptotic (%): 77% and 78%
  Population Fragmented Nuclei (%): 21% and 7%
  Population Healthy Nuclei (%): 66% and 78%
  Population Hoechst High Intensity Objects (%): 0%
  Population Membrane Permeable-Phenotype (%): 8% and 3%
  Population Mitochondria Different-Phenotype (%): 4% and 2%
  Population Mitotic Cells (%): 22% and 21%
  Population Normal (%): 100%
  Population Pyknosed Nuclei (%): 12% and 14%
  Population Tubulin-Different-Phenotype (%): 61% and 67%

## CN(C)CCCNc1ccnc(Nc2cccc(Cl)c2)n1
[1]
  Population Apoptotic (%): 60% and 50%
  Population Fragmented Nuclei (%): 6% and 5%
  Population Healthy Nuclei (%): 84% and 82%
  Population Hoechst High Intensity Objects (%): 0%
  Population Membrane Permeable-Phenotype (%): 0%
  Population Mitochondria Different-Phenotype (%): 0%
  Population Mitotic Cells (%): 39% and 50%
  Population Normal (%): 100%
  Population Pyknosed Nuclei (%): 9% and 11%
  Population Tubulin-Different-Phenotype (%): 70% and 42%
[2]
  Population Apoptotic (%): 50%
  Population Fragmented Nuclei (%): 11% and 17%
  Population Healthy Nuclei (%): 79% and 67%
  Population Hoechst High Intensity Objects (%): 0%
  Population Membrane Permeable-Phenotype (%): 4% and 5%
  Population Mitochondria Different-Phenotype (%): 4% and 5%
  Population Mitotic Cells (%): 50%
  Population Normal (%): 100%
  Population Pyknosed Nuclei (%): 9% and 14%
  Population Tubulin-Different-Phenotype (%): 52% and 42%
[3]
  Population Apoptotic (%): 66% and 82%
  Population Fragmented Nuclei (%): 2% and 4%
  Population Healthy Nuclei (%): 91% and 88%
  Population Hoechst High Intensity Objects (%): 0%
  Population Membrane Permeable-Phenotype (%): 0% and 2%
  Population Mitochondria Different-Phenotype (%): 0% and 1%
  Population Mitotic Cells (%): 33% and 17%
  Population Normal (%): 100%
  Population Pyknosed Nuclei (%): 6% and 7%
  Population Tubulin-Different-Phenotype (%): 51% and 74%
[4]
  Population Apoptotic (%): 38% and 33%
  Population Fragmented Nuclei (%): 14% and 22%
  Population Healthy Nuclei (%): 67% and 54%
  Population Hoechst High Intensity Objects (%): 0%
  Population Membrane Permeable-Phenotype (%): 2% and 6%
  Population Mitochondria Different-Phenotype (%): 6% and 3%
  Population Mitotic Cells (%): 61% and 66%
  Population Normal (%): 100%
  Population Pyknosed Nuclei (%): 18% and 22%
  Population Tubulin-Different-Phenotype (%): 64% and 48%
[5]
  Population Apoptotic (%): 70% and 78%
  Population Fragmented Nuclei (%): 5% and 3%
  Population Healthy Nuclei (%): 81% and 89%
  Population Hoechst High Intensity Objects (%): 0%
  Population Membrane Permeable-Phenotype (%): 0% and 1%
  Population Mitochondria Different-Phenotype (%): 0%
  Population Mitotic Cells (%): 30% and 21%
  Population Normal (%): 100% and 99%
  Population Pyknosed Nuclei (%): 13% and 7%
  Population Tubulin-Different-Phenotype (%): 56% and 80%
[6]
  Population Apoptotic (%): 94% and 73%
  Population Fragmented Nuclei (%): 15% and 14%
  Population Healthy Nuclei (%): 47% and 50%
  Population Hoechst High Intensity Objects (%): 3% and 1%
  Population Membrane Permeable-Phenotype (%): 12% and 5%
  Population Mitochondria Different-Phenotype (%): 4% and 5%
  Population Normal (%): 96% and 98%
  Population Pyknosed Nuclei (%): 37% and 34%
  Population Tubulin-Different-Phenotype (%): 62% and 67%
